Assay results collected from several papers.
Target: 3',5'-cyclic-AMP phosphodiesterase 4B (PDE4B, Homo sapiens, UniProt Q07343)
Effect on: enzyme activity
Action: inhibitor

CCn1c(-c2nc3cc(C(=O)N4CCC[C@@H](N)C4)cc(OC)c3n2C)cc2cccnc21 — IC50: 6.31 µM
COc1ccc(C2=NN(C3CCCCCC3)C(=O)C3CC=CCC23)cc1-c1ccc(C(=O)N2CCC[C@@H]2C(N)=O)cc1 (mixture of isomers) — Ki: 6.31 µM
CN1C(=O)c2c(nn(Cc3ccc(-c4cccc(F)n4)cc3)c2Nc2ccccc2)N2C1=N[C@@H]1CCC[C@@H]12 — IC50: > 0.1 µM
CSc1ccc(/C=C2/C(C)=C(CC(=O)O)c3cc(F)ccc32)cc1 — IC50: > 100 µM
COc1ccc(C2=NN(C3CCCCCC3)C(=O)C3CC=CCC23)cc1-c1ccc(C(=O)N2CC[C@@H](O)C2)cc1 (mixture of isomers) — Ki: 2 µM
CC(C)CC(=O)c1ccc(OC(F)F)c(O[C@@H]2CCOC2)c1 — IC50 (radiometric): 0.089 µM
CCn1c(-c2nc3ccc(C(=O)N4CCCC(N)C4)cc3n2C)cc2ccccc21 (centres unmarked) — IC50: 25.1 µM
COc1ccc([C@@H]2CN(C(=O)[C@@H](O)CO)C[C@@]2(C)[C@@H](C)O)cc1OC1CN(c2ccc(C)cn2)C1 — IC50: 9e-05 µM
